pIC50: −log10 of the molar value.
Key:
Homo sapiens [1] = organism: Homo sapiens; test: Inhibition of human Lymphocyte proliferation. The IC50 values were determined by interpolation using the cubic spline determination at 10 uM; type: functional
How it was run: (§1)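 Human PBMC are isolated on Ficoll from heparinized blood and plated at 2 × 10^5 cells/well in RPMI-1640 with 5% FCS. Cells are stimulated with PHA (10 μg/mL final) and given compound at time 0, at 4-6 concentrations between 0.001 and 20 μM (tested to 10 μM). Cultures run in quadruplicate for 72 h at 37 °C, 7% CO2, with [3H]thymidine (0.5 μCi/well) for the last 6 h. IC50 by cubic-spline interpolation of the means.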

[2] = target: T1, Inosine-5'-monophosphate dehydrogenase 2 (Homo sapiens, UniProt P12268); test: Inhibition of human recombinant type II Inosine Monophosphate Dehydrogenase at 100 uM
How it was run: (§2)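 Reactions are run either at pH 7.4 (0.1 M K phosphate, 0.5 M KCl, 3 mM EDTA, 10 μg/mL BSA) or at pH 8.0 (0.1 M Tris-HCl, 0.1 M KCl, 3 mM EDTA, 100 μg/mL BSA). DMSO ≤10%, compounds tested up to 100 μM. IC50 from fit of fractional activity = V0/[(I/IC50)^n + 1].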

Homo sapiens [3] = organism: Homo sapiens; test: Inhibition of human Lymphocyte proliferation. The IC50 values were determined by interpolation using cubic spline determination.; type: functional; how it was run: as §1
[4] = target: T1, Inosine-5'-monophosphate dehydrogenase 2; test: Inhibition of human recombinant inosine monophosphate dehydrogenase type II.; how it was run: as §2
[5] = target: T1, Inosine-5'-monophosphate dehydrogenase 2; test: Inhibition of human recombinant type II Inosine Monophosphate Dehydrogenase. at pH 8.0
How it was run: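 Recombinant human type II IMPDH (12.5-25 pmol) in 0.1 M Tris-HCl pH 8.0, 0.1 M KCl, 3 mM EDTA, 100 μg/mL BSA. […] IC50 fitted with a Hill equation, fractional activity = V0/[(I/IC50)^n + 1].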

Mus musculus = test: Tested for the inhibition of murine PFC response at 100 mg/kg dose; type: functional
Homo sapiens [6] = organism: Homo sapiens; test: Compound was tested for inhibition of human Lymphocyte proliferation. The IC50 values were determined by interpolation using the cubic spline determination at 10 uM; type: functional; how it was run: as §1

Compound	pIC50 (Homo sapiens [3])	pIC50 [4]	other results
COc1c(C/C=C(\C)CCC(=O)O)cc(SC)c(C)c1C	–	–	pIC50 (Homo sapiens [1]): < 5.00; pIC50 [2]: 4.28
COc1c(C/C=C(\C)CCC(=O)O)cc(O)c(C)c1C	–	–	pIC50 [2]: < 4.00
C/C(=C\Cc1c(O)c2c(c(C)c1C(N)=O)COC2=O)CCC(=O)O	< 5.00	6.64	–
C/C(=C\Cc1c(O)c2c(c(C)c1-c1ccccc1)COC2=O)CCC(=O)O	5.55	6.89	–
C/C(=C\Cc1c(N)cc(C)c(C)c1C)CCC(=O)O	–	4.04	–
COc1c(C/C=C(\C)CCC(=O)O)cc(N)c(C)c1C	–	4.77	–
COc1c(C/C=C(\C)CCC(=O)O)cc(C#N)c(C)c1C	–	5.80	–
C/C(=C\Cc1c(C)c(C)c(C)c(Br)c1N)CCC(=O)O	–	6.12	–
COc1c(C)c2c(c(O)c1C/C=C(\C)CCC(=O)O)C(=O)OC2C (centres undefined)	6.22	–	pIC50 [5]: 6.38
CCc1c2c(c(O)c(C/C=C(\C)CCC(=O)O)c1OC)C(=O)OC2	5.52	–	pIC50 [5]: 6.39
COc1c(C)c(C)c([N+](=O)[O-])c(Cl)c1C/C=C(\C)CCC(=O)O	–	–	pIC50 (Homo sapiens [1]): < 5.00; pIC50 [2]: 5.74
COc1c(C)c(C)c(C#N)c(Cl)c1C/C=C(\C)CCC(=O)O	–	–	pIC50 (Homo sapiens [1]): < 5.00; pIC50 [2]: 6.17
COc1c(C)c(C)c(C)c(O)c1C/C=C(\C)CCC(=O)O	5.43	6.02	–
C/C(=C\Cc1c(O)c(C)c2c(c1O)C(=O)OC2)CCC(=O)O	< 5.00	7.06	–
COc1c(C)c(C)c(Br)c(N)c1C/C=C(\C)CCC(=O)O	5.39	6.34	inhibition in vivo at 100 mg/kg (Mus musculus): 30%
C/C(=C\Cc1c(O)c2c(c(C)c1C#N)COC2=O)CCC(=O)O	< 5.00	4.81	–

Compound	pIC50 (Homo sapiens [3])	pIC50 [4]	other results
CCOc1c(C)c2c(c(O)c1C/C=C(\C)CCC(=O)O)C(=O)OC2	6.37	–	pIC50 [5]: 7.05
COc1cc(C/C=C(\C)CCC(=O)O)c(OC)c(C)c1C	–	4.30	–
COc1c(C)c(C)c(I)c(O)c1C/C=C(\C)CCC(=O)O	5.31	6.23	–
COc1c(C/C=C(\C)CCC(=O)O)cc([N+](=O)[O-])c(C)c1C	5.02	5.91	–
C/C(=C\Cc1c(C)c(C)c(C)c(Cl)c1O)CCC(=O)O	6.44	7.16	–
COc1c(C)c(C)c(C=O)c(O)c1C/C=C(\C)CCC(=O)O	5.00	5.95	–
COc1c(C)c(C)c(Cl)c(F)c1C/C=C(\C)CCC(=O)O	5.12	6.36	inhibition in vivo at 100 mg/kg (Mus musculus): 0%
COc1c(C#N)c2c(c(O)c1C/C=C(\C)CCC(=O)O)C(=O)OC2	< 5.00	–	pIC50 [5]: < 4.00
COc1c(C)c2c(c(O)c1C/C=C(\C)CCC(=O)O)C(=O)NC2	5.82	–	pIC50 [5]: 6.61
COc1c(C/C=C(\C)CCC(=O)O)cc(Br)c(C)c1C	–	–	pIC50 (Homo sapiens [1]): < 5.00; pIC50 [2]: 6.10
COc1c(C)c(C)c(OC)c(C/C=C(\C)CCC(=O)O)c1O	–	4.92	–
C/C(=C\Cc1c(O)c2c(c(C)c1C1CC1)COC2=O)CCC(=O)O	6.47	7.29	–
COc1c(C)c(C)c(C#N)c(N)c1C/C=C(\C)CCC(=O)O	5.39	4.83	–
COc1c(C)c(C)c(/C=N/O)c(O)c1C/C=C(\C)CCC(=O)O	–	–	pIC50 (Homo sapiens [6]): < 5.00; pIC50 [2]: 4.92
COc1c(C)c(C)c([N+](=O)[O-])c(N)c1C/C=C(\C)CCC(=O)O	5.55	6.33	–
C=Cc1c(C)c2c(c(O)c1C/C=C(\C)CCC(=O)O)C(=O)OC2	7.03	8.07	–
